Experimental data: ChEMBL document CHEMBL1932931, “Analogues of doxanthrine reveal differences between the dopamine D1 receptor binding properties of chromanoisoquinolines and hexahydrobenzo[a]phenanthridines” (Eur J Med Chem, 2012)

Tests used:
[1] = Selectivity ratio of Ki for dopamine D1 receptor to Ki for dopamine D2 receptor
[2] = Displacement of [3H]SCH-23390 from dopamine D1-like receptor in porcine striatal homogenates after 30 mins by scintillation counting; type: tissue-based, Sus scrofa
How it was run: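 Fresh porcine striatum was homogenized in 20 mM Hepes/0.32 M sucrose (pH 7.4), and the P2 membrane pellet was washed in 50 mM Tris (pH 7.4) and stored at -80 °C. Incubation was 30 min at 37 °C, then filtration and scintillation counting. Values are means ± SEM of 4-11 independent experiments.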

Sus scrofa = species on record: Sus scrofa; experiment: Selectivity ratio of Ki for dopamine D2-like receptor in porcine striatal homogenates to Ki for dopamine D1-like receptor in porcine striatal homogenates; type: tissue-based
[3] = Displacement of [3H]spiperone from dopamine D2-like receptor in porcine striatal homogenates after 30 mins by scintillation counting; type: tissue-based, Sus scrofa
D(2) dopamine receptor = D(2) dopamine receptor (Homo sapiens, UniProt P14416); experiment: Binding affinity to dopamine D2 receptor
Sequence of D(2) dopamine receptor (P14416 whole entry): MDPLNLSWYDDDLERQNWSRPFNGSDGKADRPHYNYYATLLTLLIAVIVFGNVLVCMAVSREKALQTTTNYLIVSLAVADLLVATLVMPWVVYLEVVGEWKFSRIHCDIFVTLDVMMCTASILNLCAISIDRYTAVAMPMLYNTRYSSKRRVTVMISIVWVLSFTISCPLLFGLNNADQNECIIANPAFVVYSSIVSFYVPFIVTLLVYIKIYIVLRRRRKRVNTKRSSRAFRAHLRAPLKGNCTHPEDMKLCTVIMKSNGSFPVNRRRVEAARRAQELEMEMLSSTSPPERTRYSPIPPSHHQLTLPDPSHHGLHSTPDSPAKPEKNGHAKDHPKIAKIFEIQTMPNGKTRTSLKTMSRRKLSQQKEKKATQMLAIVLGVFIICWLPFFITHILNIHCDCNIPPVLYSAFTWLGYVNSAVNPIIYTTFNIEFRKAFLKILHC

SMILES	Ratio Ki [1]	Ki [2] [µM]	Ratio Ki (Sus scrofa)	Ki [3] [µM]	Ki (D(2) dopamine receptor) [µM]
Cc1ccc2c(c1)[C@@H]1c3cc(O)c(O)cc3CC[C@H]1NC2	34.7	–	–	–	–
CN1CCc2cc(Cl)c(O)cc2[C@@H](c2ccccc2)C1	–	0.00046	–	–	–
Cc1ccc2c(c1)[C@@H]1c3cc(O)c(O)cc3OC[C@H]1NC2 (racemic)	–	0.15	55	6.8	–
CCc1ccc2c(c1)[C@@H]1c3cc(O)c(O)cc3OC[C@H]1NC2 (racemic)	–	0.18	49	6.4	–
CCc1ccc2c(c1)[C@@H]1c3cc(O)c(O)cc3CC[C@H]1NC2	14.5	–	–	–	0.42
Oc1cc2c(cc1O)[C@H]1c3cc(C(F)(F)F)ccc3CN[C@@H]1CO2 (racemic)	–	0.57	14	6.9	–
Oc1cc2c(cc1O)[C@H]1c3ccccc3CN[C@@H]1CS2 (racemic)	–	0.2	15	2.5	–
Oc1cc2c(cc1O)[C@H]1c3cc(F)ccc3CN[C@@H]1CO2 (racemic)	–	0.11	8.5	0.74	–
